Measured values published in PMC3082038 (Cancer Chemotherapy and Pharmacology, 2010).

What was measured:
t-PA = test: Angiogenesis-related factor: t-PA; assay type: in vivo, human
In short: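 Plasma and urine were collected from patients before treatment and after day 8 and day 28 of oral test compound dosing, and analysed at a central commercial laboratory. ELISA kits were used for human VEGF (plasma and urine), ELAM-1, VCAM-1 and soluble t-PA. Soluble PAI-1 was measured by latex photometric immunoassay. Values are reported as median (range) per time point.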

[1] = 100 mg/m^2 after meals, previous clinical study; cited from earlier work
[2] = test system: Japanese patients with solid tumors; test: Phase I safety: drug-related adverse events, DLT, MTD, recommended dose; assay type: in vivo, human; conditions: for Recommended dosage: after-meal conditions
In short: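 Dose escalation used three-patient cohorts, alternating b.i.d. and t.i.d., starting at 200 mg/m2 b.i.d. Oral dosing was by body surface area for 28 days continuously. b.i.d. doses were taken within 1 h after meals, about 12 h apart; t.i.d. doses about 6 or 12 h apart. Patients were assessed at least weekly and graded by NCI-CTC v2.0. DLT: grade ≥3 non-haematological or grade ≥4 haematological drug-related event. MTD: DLT in 2/3 or 3/6 patients.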

[3] = b.i.d. 200 mg/m^2 × 2, n = 3, G1
[4] = b.i.d. 200 mg/m^2 × 2, n = 3, G2
[5] = b.i.d. 400 mg/m^2 × 2, n = 6, G1
[6] = b.i.d. 400 mg/m^2 × 2, n = 6, G2
[7] = b.i.d. 400 mg/m^2 × 2, n = 6, G3
[8] = b.i.d. 500 mg/m^2 × 2, n = 3, G1
[9] = b.i.d. 500 mg/m^2 × 2, n = 3, G2
[10] = t.i.d. 200 mg/m^2 × 3, n = 6, G1
[11] = t.i.d. 200 mg/m^2 × 3, n = 6, G2
[12] = t.i.d. 400 mg/m^2 × 3, n = 6, G1
[13] = t.i.d. 400 mg/m^2 × 3, n = 6, G2
[14] = t.i.d. 400 mg/m^2 × 3, n = 6, G4

Cc1[nH]c(/C=C2\C(=O)Nc3ccccc32)c(C)c1CCC(=O)O [TSU-68, (Z)-5-[(1,2-dihydro-2-oxo-3H-indol-3-ylidene)methyl]-2,4-dimethyl-1H-pyrrole-3-propanoic acid]
t-PA, median (t-PA; day 8, 23 patients): 7.2 ng/mL | t-PA, range (t-PA; day 8, 23 patients): 3.3 to 14.3 ng/mL | t-PA, median (t-PA; day 28, 22 patients): 6.8 ng/mL | t-PA, range (t-PA; day 28, 22 patients): 2.9 to 13.5 ng/mL | Absolute bioavailability [1]: 42% | Patients experiencing DLTs ([2]; 400 mg/m^2 b.i.d. dose level, three plus three patients, grade 3 dyspnea, hypoxemia, pleural effusion and anorexia, and unacceptable grade 2 anorexia): 2 patients | Dose-limiting toxicity (DLT) ([2]; 500 mg/m^2 b.i.d. dose level): not found | Toxicity ≥ G3-4 ([2]; Pt 4, SCLC, b.i.d. 400 mg/m^2 (1,200 mg/day)): G3 (DLT) | Toxicity ≥ G3-4 ([2]; Pt 5, NSCLC, b.i.d. 400 mg/m^2 (1,200 mg/day)): – (DLT) | Toxicity ≥ G3-4 ([2]; Pt 19, NSCLC, t.i.d. 400 mg/m^2 (2,400 mg/day)): G4 (DLT) | Abdominal pain upper, Total no. (%) ([2]; all dose levels, n = 24): 5 (20.8) no. (%) | Abdominal pain, Total no. (%) ([2]; all dose levels, n = 24): 11 (45.8) no. (%) | Alkaline phosphatase increased, Total no. (%) ([2]; all dose levels, n = 24): 13 (54.2) no. (%) | Anorexia, Total no. (%) ([2]; all dose levels, n = 24): 12 (50.0) no. (%) | Back pain, Total no. (%) ([2]; all dose levels, n = 24): 5 (20.8) no. (%) | Blood albumin decreased, Total no. (%) ([2]; all dose levels, n = 24): 20 (83.3) no. (%) | Diarrhea, Total no. (%) ([2]; all dose levels, n = 24): 17 (70.8) no. (%) | Discoloration urine/stool, Total no. (%) ([2]; all dose levels, n = 24): 24 (100) no. (%) | Dyspnea, Total no. (%) ([2]; all dose levels, n = 24): 1 (4.2) no. (%) | Face edema, Total no. (%) ([2]; all dose levels, n = 24): 6 (25.0) no. (%) | Headache, Total no. (%) ([2]; all dose levels, n = 24): 7 (29.2) no. (%) | Hypoxia, Total no. (%) ([2]; all dose levels, n = 24): 1 (4.2) no. (%) | Malaise, Total no. (%) ([2]; all dose levels, n = 24): 18 (75.0) no. (%) | Nauseous, Total no. (%) ([2]; all dose levels, n = 24): 9 (37.5) no. (%) | Pericardial effusion, Total no. (%) ([2]; all dose levels, n = 24): 1 (4.2) no. (%) | Pleural effusion, Total no. (%) ([2]; all dose levels, n = 24): 5 (20.8) no. (%) | Vomiting, Total no. (%) ([2]; all dose levels, n = 24): 8 (33.3) no. (%) | γ-glutamyltransferase increased, Total no. (%) ([2]; all dose levels, n = 24): 6 (25.0) no. (%) | No. maximum grade (patients, drug-related adverse events) [2, 3]: 0 | Number of patients with drug-related Alkaline phosphatase increased [2, 3]: 1 | Number of patients with drug-related Anorexia [2, 3]: 2 | Number of patients with drug-related Blood albumin decreased [2, 3]: 1 | Number of patients with drug-related Diarrhea [2, 3]: 1 | Number of patients with drug-related Discoloration urine/stool [2, 3]: 3 | Number of patients with drug-related Malaise [2, 3]: 1 | Number of patients with drug-related Serum total protein decreased [2, 3]: 1 | No. maximum grade (patients, drug-related adverse events) [2, 4]: 3 | Number of patients with drug-related Abdominal pain [2, 4]: 2 | Number of patients with drug-related Blood albumin decreased [2, 4]: 1 | Number of patients with drug-related Diarrhea [2, 4]: 1 | Number of patients with drug-related Malaise [2, 4]: 1 | Number of patients with drug-related Nauseous [2, 4]: 1 | Number of patients with drug-related Vomiting [2, 4]: 1 | No. maximum grade (patients, drug-related adverse events) ([2]; b.i.d. 200 mg/m^2 × 2, n = 3, G3): 0 | No. maximum grade (patients, drug-related adverse events) ([2]; b.i.d. 200 mg/m^2 × 2, n = 3, G4): 0 | No. maximum grade (patients, drug-related adverse events) [2, 5]: 0 | Number of patients with drug-related Abdominal pain [2, 5]: 1 | Number of patients with drug-related Abdominal pain upper [2, 5]: 1 | Number of patients with drug-related Alkaline phosphatase increased [2, 5]: 6 | Number of patients with drug-related Anorexia [2, 5]: 2 | Number of patients with drug-related Back pain [2, 5]: 1 | Number of patients with drug-related Blood albumin decreased [2, 5]: 2 | Number of patients with drug-related Diarrhea [2, 5]: 5 | Number of patients with drug-related Discoloration urine/stool [2, 5]: 6 | Number of patients with drug-related Headache [2, 5]: 1 | Number of patients with drug-related Malaise [2, 5]: 4 | Number of patients with drug-related Nauseous [2, 5]: 2 | Number of patients with drug-related Pleural effusion [2, 5]: 1 | Number of patients with drug-related Vomiting [2, 5]: 2 | Number of patients with drug-related γ-glutamyltransferase increased [2, 5]: 1 | No. maximum grade (patients, drug-related adverse events) [2, 6]: 5 | Number of patients with drug-related Abdominal pain [2, 6]: 2 | Number of patients with drug-related Anorexia [2, 6]: 1 | Number of patients with drug-related Back pain [2, 6]: 1 | Number of patients with drug-related Blood albumin decreased [2, 6]: 2 | Number of patients with drug-related Headache [2, 6]: 2 | Number of patients with drug-related Nauseous [2, 6]: 1 | Number of patients with drug-related Serum total protein decreased [2, 6]: 1 | Number of patients with drug-related γ-glutamyltransferase increased [2, 6]: 2 | No. maximum grade (patients, drug-related adverse events) [2, 7]: 1 | Number of patients with drug-related Anorexia [2, 7]: 1 | Number of patients with drug-related Dyspnea [2, 7]: 1 | Number of patients with drug-related Hypoxia [2, 7]: 1 | Number of patients with drug-related Pleural effusion [2, 7]: 1 | No. maximum grade (patients, drug-related adverse events) ([2]; b.i.d. 400 mg/m^2 × 2, n = 6, G4): 0 | No. maximum grade (patients, drug-related adverse events) [2, 8]: 0 | Number of patients with drug-related Abdominal pain upper [2, 8]: 1 | Number of patients with drug-related Alkaline phosphatase increased [2, 8]: 1 | Number of patients with drug-related Anorexia [2, 8]: 2 | Number of patients with drug-related Blood albumin decreased [2, 8]: 1 | Number of patients with drug-related Diarrhea [2, 8]: 1 | Number of patients with drug-related Discoloration urine/stool [2, 8]: 3 | Number of patients with drug-related Face edema [2, 8]: 1 | Number of patients with drug-related Headache [2, 8]: 1 | Number of patients with drug-related Malaise [2, 8]: 3 | Number of patients with drug-related Nauseous [2, 8]: 3 | Number of patients with drug-related Pleural effusion [2, 8]: 1 | Number of patients with drug-related Serum total protein decreased [2, 8]: 1 | Number of patients with drug-related Vomiting [2, 8]: 2 | No. maximum grade (patients, drug-related adverse events) [2, 9]: 3 | Number of patients with drug-related Abdominal pain upper [2, 9]: 1 | Number of patients with drug-related Blood albumin decreased [2, 9]: 2 | Number of patients with drug-related Headache [2, 9]: 1 | Number of patients with drug-related Serum total protein decreased [2, 9]: 1 | No. maximum grade (patients, drug-related adverse events) ([2]; b.i.d. 500 mg/m^2 × 2, n = 3, G3): 0 | No. maximum grade (patients, drug-related adverse events) ([2]; b.i.d. 500 mg/m^2 × 2, n = 3, G4): 0 | Recommended dose suggested by the Independent Data Monitoring Committee ([2]; b.i.d. after meals): 400 mg/body | Recommended dosage ([2]; b.i.d.): ≤ 400 mg/m^2 | No. maximum grade (patients, drug-related adverse events) [2, 10]: 1 | Number of patients with drug-related Abdominal pain [2, 10]: 1 | Number of patients with drug-related Alkaline phosphatase increased [2, 10]: 2 | Number of patients with drug-related Anorexia [2, 10]: 2 | Number of patients with drug-related Blood albumin decreased [2, 10]: 5 | Number of patients with drug-related Diarrhea [2, 10]: 4 | Number of patients with drug-related Discoloration urine/stool [2, 10]: 6 | Number of patients with drug-related Face edema [2, 10]: 2 | Number of patients with drug-related Malaise [2, 10]: 6 | Number of patients with drug-related Nauseous [2, 10]: 1 | Number of patients with drug-related Pleural effusion [2, 10]: 1 | Number of patients with drug-related Serum total protein decreased [2, 10]: 1 | Number of patients with drug-related Vomiting [2, 10]: 3 | Number of patients with drug-related γ-glutamyltransferase increased [2, 10]: 1 | No. maximum grade (patients, drug-related adverse events) [2, 11]: 5 | Number of patients with drug-related Abdominal pain [2, 11]: 2 | Number of patients with drug-related Abdominal pain upper [2, 11]: 2 | Number of patients with drug-related Back pain [2, 11]: 1 | Number of patients with drug-related Blood albumin decreased [2, 11]: 1 | Number of patients with drug-related Diarrhea [2, 11]: 1 | No. maximum grade (patients, drug-related adverse events) ([2]; t.i.d. 200 mg/m^2 × 3, n = 6, G3): 0 | No. maximum grade (patients, drug-related adverse events) ([2]; t.i.d. 200 mg/m^2 × 3, n = 6, G4): 0 | No. maximum grade (patients, drug-related adverse events) [2, 12]: 0 | Number of patients with drug-related Abdominal pain [2, 12]: 1 | Number of patients with drug-related Alkaline phosphatase increased [2, 12]: 2 | Number of patients with drug-related Anorexia [2, 12]: 1 | Number of patients with drug-related Blood albumin decreased [2, 12]: 3 | Number of patients with drug-related Diarrhea [2, 12]: 3 | Number of patients with drug-related Discoloration urine/stool [2, 12]: 6 | Number of patients with drug-related Face edema [2, 12]: 3 | Number of patients with drug-related Headache [2, 12]: 2 | Number of patients with drug-related Malaise [2, 12]: 3 | Number of patients with drug-related Nauseous [2, 12]: 1 | Number of patients with drug-related Pleural effusion [2, 12]: 1 | Number of patients with drug-related Serum total protein decreased [2, 12]: 1 | Number of patients with drug-related γ-glutamyltransferase increased [2, 12]: 2 | No. maximum grade (patients, drug-related adverse events) [2, 13]: 5 | Number of patients with drug-related Abdominal pain [2, 13]: 2 | Number of patients with drug-related Alkaline phosphatase increased [2, 13]: 1 | Number of patients with drug-related Anorexia [2, 13]: 1 | Number of patients with drug-related Back pain [2, 13]: 2 | Number of patients with drug-related Blood albumin decreased [2, 13]: 2 | Number of patients with drug-related Diarrhea [2, 13]: 1 | No. maximum grade (patients, drug-related adverse events) ([2]; t.i.d. 400 mg/m^2 × 3, n = 6, G3): 0 | No. maximum grade (patients, drug-related adverse events) [2, 14]: 1 | Number of patients with drug-related Pericardial effusion [2, 14]: 1 | MTD (maximum tolerated dose) ([2]; t.i.d. after meals, up to 400 mg/m^2): not reached | Recommended dosage ([2]; t.i.d.): ≤ 400 mg/m^2
